Test [1] deals with Leukotriene B4 receptor (Cavia porcellus). Put plainly: Binding affinity towards Leukotriene B4 receptor guinea pig lung membrane using [3H]LTB4 as radioligand.
The target of test [2] is T1, Leukotriene B4 receptor (Homo sapiens, UniProt Q9NPC1+Q15722). Put plainly: Binding affinity towards human LTB4 receptor measured as inhibition of binding of [3H]LTB4 to isolated human neutrophils.
The target of test [3] is T1, Leukotriene B4 receptor. Description: Inhibition of LTB4 induced expression of human neutrophil integrin CD11b/CD18. Format: functional. The essentials:
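Human neutrophils stimulated with LTB4; test agents, mostly as sodium salts, dissolved in dilute sodium bicarbonate vehicle. Integrin CD11b/CD18 surface expression read by flow cytometry. IC50 derived from inhibition of LTB4-induced up-regulation. Where SEM is given, the value is the mean of at least four determinations.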

The structures appear in SMILES notation.

As usually defined, the Ki is a dissociation constant, usually derived from enzyme kinetics or from competition with a known ligand. A high value points to weaker binding. As for `CCc1cc(-c2ccccc2)c(O)cc1OCCCOc1ccc2c(=O)c3ccccc3oc2c1CCC(=O)O`, the Ki in test [1] is reported as 12 nM; on Leukotriene B4 receptor [2] it was 22 nM.
On to `CCc1cc(-c2ccc(F)cc2)c(O)cc1OCCCOc1ccc2c(=O)c3ccccc3oc2c1CCC(=O)O`, for which the Ki in test [1] came to 4 nM; at Leukotriene B4 receptor [2] it was 36 nM.
As usually defined, the IC50 is the midpoint of a concentration-inhibition curve. A higher IC50 goes with lower potency. As for `CCCc1c(OCCCCCOc2cc(O)c(-c3ccc(F)cc3)cc2CC)cccc1Oc1ccccc1C(=O)O`, the Ki stood at 6.8 nM in test [1] and 150 nM at Leukotriene B4 receptor [2]. For the same molecule, the half-maximal inhibitory concentration (IC50) against Leukotriene B4 receptor [3] worked out at 9.5 nM.
As to `CCc1cc(-c2ccc(F)cc2)c(O)cc1OCCCOc1cccc(OCCCCC(=O)O)c1CCC(=O)O`, the 50% inhibitory concentration (IC50) at Leukotriene B4 receptor [3] is reported as 13 nM. Also, the inhibition constant Ki at Leukotriene B4 receptor [2] came to 2.3 nM.
Turning to `CCCCc1c(OCCCOc2cc(O)c(-c3ccc(F)cc3)cc2CC)cccc1Oc1ccccc1C(=O)O`, the inhibition constant Ki was found to be 16 nM in test [1] and 34 nM at Leukotriene B4 receptor [2]. The molecule also gave a 50% inhibitory concentration (IC50) on Leukotriene B4 receptor [3] of 14 nM.
With `CCCc1c(OCCCCOc2cc(O)c(-c3ccc(F)cc3)cc2CC)cccc1Oc1ccccc1C(=O)O`, the results for the Ki (in test [1]; on Leukotriene B4 receptor [2]) were 19 nM and 39 nM, respectively. This molecule came in with a half-maximal inhibitory concentration (IC50) against Leukotriene B4 receptor [3] of 5.1 nM.
Turning to `CCCc1cc(CC)c(OCCCCCC(C)(C)c2nn[nH]n2)cc1O`, at Leukotriene B4 receptor [2], the inhibition constant Ki is on record as 9.3 nM.
With `CCc1cc(-c2ccc(F)cc2)c(O)cc1OCCCOc1ccccc1CCc1nnn[nH]1`, the inhibition constant Ki (in test [1]; on Leukotriene B4 receptor [2]) was 15 nM each time.
Regarding `CCCc1c(OCCCOc2cc(O)c(-c3ccc(F)cc3)cc2CC)ccc2c1OC(C(=O)O)CC2` (stereo not drawn), the Ki in test [1] turned out to be 4.4 nM; on Leukotriene B4 receptor [2], 3.8 nM. For the same molecule, on Leukotriene B4 receptor [3], the IC50 was determined as 17 nM.
In the same order, the values of `CCc1cc(-c2ccc(F)cc2)c(O)cc1OCCCOc1cccc(Oc2ccccc2C(=O)O)c1CC(C)C` are 14 nM, 36 nM and 8.5 nM.
In the same order, the values of `CCc1cc(-c2ccc(F)cc2)c(O)cc1OCCCOc1cccc(Oc2ccccc2C(=O)O)c1Cc1ccccc1` are 55 nM, 390 nM and 220 nM.
The like results for `CCCc1c(OCCCOc2cc(O)c(-c3ccccc3)cc2CC)cccc1Oc1ccccc1C(=O)O` were, in that order, 16 nM, 19 nM and 11 nM.
On to `CCCc1c(OCCCOc2cc(O)c(-c3ccc(F)cc3)cc2CC)cccc1Oc1cccc(F)c1C(=O)O`, for which the Ki in test [1] was 9.5 nM; at Leukotriene B4 receptor [2], 4.4 nM. For the same molecule, at Leukotriene B4 receptor [3], the half-maximal inhibitory concentration (IC50) stood at 2.5 nM.
In the same order, the values of `CCCc1c(OCCCOc2cc(O)c(-c3ccc(F)cc3)cc2CC)cccc1C(=O)c1ccccc1C(=O)O` are 11 nM, 35 nM and 13 nM.
Turning to `CCc1cc(-c2ccc(F)cc2)c(O)cc1OCCCOc1cccc(OCCCCC(=O)N(C)C)c1CCC(=O)O`, at Leukotriene B4 receptor [3], the IC50 was 7.8 nM. The Ki at Leukotriene B4 receptor [2] is recorded as 3.1 nM.
As to `CCCc1c(OCCCOc2cc(O)c(-c3ccc(F)cc3)cc2CC)cccc1Sc1ccccc1C(=O)O`, the Ki in test [1] came to 11 nM; at Leukotriene B4 receptor [2] it was 350 nM. The molecule also registered a half-inhibitory concentration (IC50) against Leukotriene B4 receptor [3] of 7.4 nM.
The like results for `CCCc1c(OCCCOc2cc(O)c(-c3ccc(F)cc3)cc2CC)cccc1[S+]([O-])c1ccccc1C(=O)O` (stereo not drawn) were, in that order, 1.4 nM, 14 nM and 95 nM.
In the same order, the values of `CCc1cc(-c2ccc(F)cc2)c(O)cc1OCCCOc1cccc(OC)c1CCC(=O)O` are 6.4 nM, 8.3 nM and 64 nM.
On to `CCc1cc(-c2ccc(F)cc2)c(O)cc1OCCCOc1ccccc1CCC(=O)O`, for which the values for the inhibition constant Ki (in test [1]; on Leukotriene B4 receptor [2]) were 3.8 nM and 8 nM, respectively. For the same molecule, the half-inhibitory concentration (IC50) at Leukotriene B4 receptor [3] turned out to be 31 nM.
The molecule `CCc1cc(-c2ccc(N(C)C)cc2)c(O)cc1OCCCCCC(C)(C)c1nn[nH]n1` returned an inhibitory constant (Ki) on Leukotriene B4 receptor [2] of 16 nM.
Same read-out and setting: then `CCc1cc(-c2cccc(C(F)(F)F)c2)c(O)cc1OCCCCCC(C)(C)c1nn[nH]n1`, with 33 nM.
Regarding `CCc1cc(-c2ccc(F)cc2)c(O)cc1OCCCOc1ccc2c(=O)c3cc(C(=O)O)ccc3oc2c1CCC(=O)O`, the inhibition constant (Ki) in test [1] is 0.04 nM; at Leukotriene B4 receptor [2] it was 0.47 nM.
As to `CCc1cc(-c2ccccn2)c(O)cc1OCCCCCC(C)(C)c1nn[nH]n1`, the inhibition constant (Ki) on Leukotriene B4 receptor [2] worked out at 453 nM.
Still for that read-out and setting: then `CCc1cc(-c2ccc(F)cc2)c(O)cc1OCCCOc1cccc(OCCCCc2nnn[nH]2)c1CCC(=O)O`, with 2.3 nM.
As to `CCc1cc(-c2ccccc2)c(O)cc1OCCCOc1ccc2c(=O)c3cc(C(=O)O)ccc3oc2c1CCC(=O)O`, the Ki in test [1] was 0.11 nM; at Leukotriene B4 receptor [2] it was 0.51 nM.
On to `CCCc1c(OCCCOc2cc(O)c(-c3ccc(F)cc3)cc2CC)cccc1Oc1ccccc1CC(=O)O`, for which the inhibitory constant (Ki) in test [1] stood at 8.4 nM; on Leukotriene B4 receptor [2], 210 nM. Besides, the IC50 against Leukotriene B4 receptor [3] is given as 7.8 nM.
The like results for `CCCc1c(OCCCOc2cc(O)c(-c3ccccc3)cc2CC)ccc2c1OC(C(=O)O)CC2` (stereo not drawn) were, in that order, 2.8 nM, 3.3 nM and 110 nM.
The like results for `CCCc1c(OCCCOc2cc(O)c(-c3ccc(F)cc3)cc2CC)cccc1Oc1cc(F)ccc1C(=O)O` were, in that order, 19 nM, 48 nM and 2.7 nM.
In the same order, the values of `CCCc1c(OCCCOc2cc(O)c(-c3ccccc3)cc2CC)cccc1Oc1cccc(F)c1C(=O)O` are 14 nM, 10 nM and 3.2 nM.
For the molecule `CCCc1c(OCCCOc2cc(O)c(-c3ccc(F)cc3)cc2CC)cccc1Oc1ccccc1C(=O)O` [ETALOCIB], the values for the Ki (in test [1]; at Leukotriene B4 receptor [2]) were 6.6 nM and 17 nM, respectively. For the same molecule, the 50% inhibitory concentration (IC50) at Leukotriene B4 receptor [3] is recorded as 3.3 nM.

The values above are taken from ChEMBL document CHEMBL1128176 (J Med Chem, 1995).
